# Data: ChEMBL document CHEMBL5724801, “EUbOPEN Chemogenomics Library - Multiplex” (2024)
# Several values for one entry are separate records, joined by “and”; a condition that tells them apart may be missing. Equal values may be shown once.
# System: HEK-293T
# Experiment: Multiplex assay against HEK293T
# Assay type: toxicity, cell-based
# Details: human
# Procedure, shortened: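 Values for tubulin, mitochondrial-mass and membrane-permeability phenotypes are per cents of cells with healthy nuclei. These cells were identified by CellPathfinder machine-learning gating of live cells that had been stained at seeding with Hoechst33342, BioTracker Green Microtubule Cytoskeleton Dye, MitoTracker Red and Annexin V Alexa Fluor 680 and imaged on a CQ1 microscope at 37°C and 5% CO2 after compound addition. The gating first set Hoechst high-intensity objects apart from normal cells, then split normal cells into healthy, pyknosed or fragmented nuclei, and pyknosed cells into mitotic or apoptotic.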
# [1] = 12 h, 1 µM, compound concentration 1 uM
# [2] = 12 h, 10 µM, compound concentration 10 uM
# [3] = 24 h, 1 µM, compound concentration 1 uM
# [4] = 24 h, 10 µM, compound concentration 10 uM
# [5] = 48 h, 1 µM, compound concentration 1 uM
# [6] = 48 h, 10 µM, compound concentration 10 uM
smiles,measurement,setting,value
O=C(O)c1cc2ccccc2c(Cc2c(O)c(C(=O)O)cc3ccccc23)c1O [PAMOIC ACID],Population Apoptotic (%),[1],30% and 58%
same,Population Fragmented Nuclei (%),[1],9% and 7%
same,Population Healthy Nuclei (%),[1],77%
same,Population Hoechst High Intensity Objects (%),[1],7% and 6%
same,Population Membrane Permeable-Phenotype (%),[1],0%
same,Population Mitochondria Different-Phenotype (%),[1],38% and 60%
same,Population Mitotic Cells (%),[1],69% and 41%
same,Population Normal (%),[1],92% and 93%
same,Population Pyknosed Nuclei (%),[1],12% and 15%
same,Population Tubulin-Different-Phenotype (%),[1],23% and 21%
same,Total Cell Count,[1],432 and 303
same,Population Apoptotic (%),[2],34% and 52%
same,Population Fragmented Nuclei (%),[2],8% and 4%
same,Population Healthy Nuclei (%),[2],79% and 81%
same,Population Hoechst High Intensity Objects (%),[2],8%
same,Population Membrane Permeable-Phenotype (%),[2],0%
same,Population Mitochondria Different-Phenotype (%),[2],44% and 55%
same,Population Mitotic Cells (%),[2],65% and 47%
same,Population Normal (%),[2],91%
same,Population Pyknosed Nuclei (%),[2],12% and 13%
same,Population Tubulin-Different-Phenotype (%),[2],34% and 26%
same,Total Cell Count,[2],446 and 275
same,Population Apoptotic (%),[3],29% and 40%
same,Population Fragmented Nuclei (%),[3],8% and 5%
same,Population Healthy Nuclei (%),[3],78% and 86%
same,Population Hoechst High Intensity Objects (%),[3],6%
same,Population Membrane Permeable-Phenotype (%),[3],1% and 0%
same,Population Mitochondria Different-Phenotype (%),[3],22% and 39%
same,Population Mitotic Cells (%),[3],70% and 59%
same,Population Normal (%),[3],93%
same,Population Pyknosed Nuclei (%),[3],12% and 7%
same,Population Tubulin-Different-Phenotype (%),[3],16%
same,Total Cell Count,[3],559 and 378
same,Population Apoptotic (%),[4],29% and 41%
same,Population Fragmented Nuclei (%),[4],9% and 5%
same,Population Healthy Nuclei (%),[4],75% and 79%
same,Population Hoechst High Intensity Objects (%),[4],5% and 7%
same,Population Membrane Permeable-Phenotype (%),[4],0%
same,Population Mitochondria Different-Phenotype (%),[4],27% and 43%
same,Population Mitotic Cells (%),[4],70% and 58%
same,Population Normal (%),[4],94% and 92%
same,Population Pyknosed Nuclei (%),[4],14% and 15%
same,Population Tubulin-Different-Phenotype (%),[4],22% and 18%
same,Total Cell Count,[4],592 and 365
same,Population Apoptotic (%),[5],18% and 48%
same,Population Fragmented Nuclei (%),[5],11% and 8%
same,Population Healthy Nuclei (%),[5],81% and 84%
same,Population Hoechst High Intensity Objects (%),[5],2% and 7%
same,Population Membrane Permeable-Phenotype (%),[5],1% and 0%
same,Population Mitochondria Different-Phenotype (%),[5],13% and 27%
same,Population Mitotic Cells (%),[5],81% and 51%
same,Population Normal (%),[5],97% and 92%
same,Population Pyknosed Nuclei (%),[5],7% and 6%
same,Population Tubulin-Different-Phenotype (%),[5],10% and 11%
same,Total Cell Count,[5],998 and 494
same,Population Apoptotic (%),[6],24% and 36%
same,Population Fragmented Nuclei (%),[6],13% and 11%
same,Population Healthy Nuclei (%),[6],79% and 82%
same,Population Hoechst High Intensity Objects (%),[6],3% and 7%
same,Population Membrane Permeable-Phenotype (%),[6],0%
same,Population Mitochondria Different-Phenotype (%),[6],18% and 27%
same,Population Mitotic Cells (%),[6],75% and 64%
same,Population Normal (%),[6],96% and 92%
same,Population Pyknosed Nuclei (%),[6],7% and 5%
same,Population Tubulin-Different-Phenotype (%),[6],10% and 12%
same,Total Cell Count,[6],879 and 517
COCCCN1CCC(NC(=O)c2cc(Cl)c(N)c3c2OCC3)CC1 [PRUCALOPRIDE],Population Apoptotic (%),[1],22% and 31%
same,Population Fragmented Nuclei (%),[1],10% and 4%
same,Population Healthy Nuclei (%),[1],80% and 82%
same,Population Hoechst High Intensity Objects (%),[1],8% and 7%
same,Population Membrane Permeable-Phenotype (%),[1],0%
same,Population Mitochondria Different-Phenotype (%),[1],36% and 59%
same,Population Mitotic Cells (%),[1],77% and 68%
same,Population Normal (%),[1],91% and 92%
same,Population Pyknosed Nuclei (%),[1],9% and 12%
same,Population Tubulin-Different-Phenotype (%),[1],21% and 16%
same,Total Cell Count,[1],416 and 397
same,Population Apoptotic (%),[2],37% and 56%
same,Population Fragmented Nuclei (%),[2],8% and 10%
same,Population Healthy Nuclei (%),[2],74% and 72%
same,Population Hoechst High Intensity Objects (%),[2],4% and 10%
same,Population Membrane Permeable-Phenotype (%),[2],0%
same,Population Mitochondria Different-Phenotype (%),[2],59% and 75%
same,Population Mitotic Cells (%),[2],62% and 43%
same,Population Normal (%),[2],95% and 89%
same,Population Pyknosed Nuclei (%),[2],17%
same,Population Tubulin-Different-Phenotype (%),[2],43% and 35%
same,Total Cell Count,[2],421 and 261
same,Population Apoptotic (%),[3],20% and 28%
same,Population Fragmented Nuclei (%),[3],11% and 8%
same,Population Healthy Nuclei (%),[3],78% and 84%
same,Population Hoechst High Intensity Objects (%),[3],5% and 4%
same,Population Membrane Permeable-Phenotype (%),[3],1% and 0%
same,Population Mitochondria Different-Phenotype (%),[3],18% and 39%
same,Population Mitotic Cells (%),[3],79% and 71%
same,Population Normal (%),[3],94% and 95%
same,Population Pyknosed Nuclei (%),[3],10% and 6%
same,Population Tubulin-Different-Phenotype (%),[3],14% and 10%
same,Total Cell Count,[3],590 and 546
same,Population Apoptotic (%),[4],28% and 50%
same,Population Fragmented Nuclei (%),[4],8% and 13%
same,Population Healthy Nuclei (%),[4],77% and 73%
same,Population Hoechst High Intensity Objects (%),[4],4% and 9%
same,Population Membrane Permeable-Phenotype (%),[4],0%
same,Population Mitochondria Different-Phenotype (%),[4],48% and 51%
same,Population Mitotic Cells (%),[4],71% and 50%
same,Population Normal (%),[4],95% and 90%
same,Population Pyknosed Nuclei (%),[4],13% and 12%
same,Population Tubulin-Different-Phenotype (%),[4],32% and 25%
same,Total Cell Count,[4],531 and 341
same,Population Apoptotic (%),[5],24% and 21%
same,Population Fragmented Nuclei (%),[5],15% and 11%
same,Population Healthy Nuclei (%),[5],76% and 81%
same,Population Hoechst High Intensity Objects (%),[5],2% and 1%
same,Population Membrane Permeable-Phenotype (%),[5],1% and 0%
same,Population Mitochondria Different-Phenotype (%),[5],16% and 15%
same,Population Mitotic Cells (%),[5],75% and 78%
same,Population Normal (%),[5],97% and 98%
same,Population Pyknosed Nuclei (%),[5],7% and 6%
same,Population Tubulin-Different-Phenotype (%),[5],11% and 9%
same,Total Cell Count,[5],1001 and 832
same,Population Apoptotic (%),[6],20% and 35%
same,Population Fragmented Nuclei (%),[6],16%
same,Population Healthy Nuclei (%),[6],77% and 75%
same,Population Hoechst High Intensity Objects (%),[6],1% and 3%
same,Population Membrane Permeable-Phenotype (%),[6],1% and 0%
same,Population Mitochondria Different-Phenotype (%),[6],32% and 31%
same,Population Mitotic Cells (%),[6],79% and 64%
same,Population Normal (%),[6],98% and 96%
same,Population Pyknosed Nuclei (%),[6],6% and 7%
same,Population Tubulin-Different-Phenotype (%),[6],16% and 15%
same,Total Cell Count,[6],772 and 528
c1ccc2nc(N3CCNCC3)ccc2c1 [QUIPAZINE],Population Apoptotic (%),[1],6.35% and 5.69%
same,Population Fragmented Nuclei (%),[1],1.8% and 5.66%
same,Population Healthy Nuclei (%),[1],49.61% and 16.98%
same,Population Hoechst High Intensity Objects (%),[1],0%
same,Population Membrane Permeable-Phenotype (%),[1],0.52% and 0%
same,Population Mitochondria Different-Phenotype (%),[1],33.16% and 11.11%
same,Population Mitotic Cells (%),[1],93.65% and 94.31%
same,Population Normal (%),[1],100%
same,Population Pyknosed Nuclei (%),[1],48.59% and 77.36%
same,Total Cell Count,[1],389 and 159
same,Population Apoptotic (%),[2],10.22% and 12.62%
same,Population Fragmented Nuclei (%),[2],1.36% and 2.36%
same,Population Hoechst High Intensity Objects (%),[2],0.68% and 0%
same,Population Membrane Permeable-Phenotype (%),[2],0.65% and 4.76%
same,Population Mitochondria Different-Phenotype (%),[2],23.53% and 19.05%
same,Population Mitotic Cells (%),[2],89.78% and 87.38%
same,Population Normal (%),[2],99.32% and 100%
same,Population Pyknosed Nuclei (%),[2],46.6% and 81.1%
same,Total Cell Count,[2],296 and 127
same,Population Apoptotic (%),[3],10.39% and 10%
same,Population Fragmented Nuclei (%),[3],1.31% and 1.74%
same,Population Healthy Nuclei (%),[3],73.44% and 34.3%
same,Population Hoechst High Intensity Objects (%),[3],0%
same,Population Membrane Permeable-Phenotype (%),[3],2.9% and 0%
same,Population Mitochondria Different-Phenotype (%),[3],14.29% and 11.86%
same,Population Mitotic Cells (%),[3],89.61% and 90%
same,Population Normal (%),[3],100%
same,Population Pyknosed Nuclei (%),[3],25.25% and 63.95%
same,Population Tubulin-Different-Phenotype (%),[3],16.29% and 6.78%
same,Population Apoptotic (%),[4],18.49% and 17.05%
same,Population Fragmented Nuclei (%),[4],1.63% and 1.53%
same,Population Healthy Nuclei (%),[4],74.08% and 31.3%
same,Population Hoechst High Intensity Objects (%),[4],0.41% and 0%
same,Population Membrane Permeable-Phenotype (%),[4],1.1% and 0%
same,Population Mitochondria Different-Phenotype (%),[4],15.98% and 14.63%
same,Population Mitotic Cells (%),[4],81.51% and 82.95%
same,Population Normal (%),[4],99.59% and 100%
same,Population Pyknosed Nuclei (%),[4],24.29% and 67.18%
same,Population Tubulin-Different-Phenotype (%),[4],15.98% and 9.76%
same,Population Fragmented Nuclei (%),[5],2.36% and 0.5%
same,Population Healthy Nuclei (%),[5],83.55% and 65%
same,Population Hoechst High Intensity Objects (%),[5],0.15% and 0%
same,Population Membrane Permeable-Phenotype (%),[5],6.88% and 1.54%
same,Population Mitochondria Different-Phenotype (%),[5],14.83% and 16.15%
same,Population Mitotic Cells (%),[5],95.81% and 81.16%
same,Population Normal (%),[5],99.85% and 100%
same,Population Pyknosed Nuclei (%),[5],14.09% and 34.5%
same,Population Apoptotic (%),[6],13.64% and 6.25%
same,Population Fragmented Nuclei (%),[6],3.18% and 1.42%
same,Population Healthy Nuclei (%),[6],86.82% and 64.54%
same,Population Hoechst High Intensity Objects (%),[6],0%
same,Population Membrane Permeable-Phenotype (%),[6],5.34% and 3.3%
same,Population Mitochondria Different-Phenotype (%),[6],17.59% and 12.09%
same,Population Mitotic Cells (%),[6],86.36% and 93.75%
same,Population Normal (%),[6],100%
